The source made the active and inactive calls. No cut-off for these calls is given here.
Legend:
[1] = Inhibition of collagen binding to integrin alpha-2-beta-1 in intact platelets; set-up: species or system Homo sapiens
Procedure, shortened: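 Gel-filtered human platelets allowed to adhere to type I collagen immobilized on 96-well plates in presence of inhibitor; inhibition scored by number of bound platelets.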

[2] = Inhibition of collagen binding to integrin alpha-2-beta-1 by ELISA; set-up: species or system Homo sapiens
Procedure, shortened: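 Collagen type I (soluble) immobilized on 96-well plate; recombinant GST-tagged α2 I-domain added with increasing concentrations of inhibitor. Bound I-domain detected with peroxidase-conjugated anti-GST antibody, colorimetric read at 405 nm; IC50 derived from concentration series.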

Platelet = assay: Inhibition of collagen-induced platelet aggregation at 5 uM; format: functional, cell-based; settings: Homo sapiens

| Structure (SMILES) | IC50 [1] [µM] | IC50 [2] [µM] | Activity (Platelet) |
| --- | --- | --- | --- |
| NCCSc1c(N)cccc1NC(=O)c1cccc(C(=O)Nc2cccc(NC(=O)[C@@H](N)Cc3ccc4ccccc4c3)c2SCCN)c1 | 85.3 | > 50 |  |
| NCCOc1cc(C(=O)Nc2cccc(NC(=O)[C@H](N)Cc3ccccc3)c2SCCN)cc(C(=O)Nc2cccc(NC(=O)[C@H](N)Cc3ccccc3)c2SCCN)c1 | 43.2 | > 50 |  |
| NCCSc1c(N)cccc1NC(=O)c1cccc(C(=O)Nc2cccc(NC(=O)[C@H](N)Cc3cccnc3)c2SCCN)c1 | > 100 | > 50 |  |
| CC(C)(C)c1cc(NC(=O)c2cccc(C(=O)Nc3cc(C(C)(C)C)cc(NC(=O)[C@H](N)Cc4cccnc4)c3SCCN)c2)c(SCCN)c(NC(=O)[C@H](N)Cc2cccnc2)c1 | > 100 | > 50 |  |
| NCCSc1c(N)cccc1NC(=O)c1cccc(C(=O)Nc2cccc(NC(=O)[C@H](N)Cc3ccc4ccccc4c3)c2SCCN)c1 | 64.6 | > 50 |  |
| CC(C)(C)c1ccc(SCCN)c(NC(=O)c2cc(C(=O)Nc3cc(C(C)(C)C)ccc3SCCN)c(OCCN)cc2OCCN)c1 | > 100 | > 50 |  |
| CC(C)(C)c1cc(NC(=O)c2cccc(C(=O)Nc3cc(C(C)(C)C)cc(NC(=O)[C@H](N)Cc4ccc5ccccc5c4)c3SCCN)c2)c(SCCN)c(NC(=O)[C@H](N)Cc2ccc3ccccc3c2)c1 | 14.4 | > 20 |  |
| NCCSc1c(NC(=O)c2cccc(C(=O)Nc3cccc(NC(=O)[C@@H](N)Cc4ccc5ccccc5c4)c3SCCN)c2)cccc1NC(=O)[C@@H](N)Cc1ccc2ccccc2c1 | 10.1 | 6.23 |  |
| CC(C)(C)c1cc(NC(=O)CN)c(SCCN)c(NC(=O)c2cccc(C(=O)Nc3cc(C(C)(C)C)cc(NC(=O)CN)c3SCCN)c2)c1 | > 100 | > 50 |  |
| CC(C)(C)c1cc(NC(=O)c2cccc(C(=O)Nc3cc(C(C)(C)C)cc(NC(=O)[C@@H](N)Cc4ccc5ccccc5c4)c3SCCN)c2)c(SCCN)c(NC(=O)[C@@H](N)Cc2ccc3ccccc3c2)c1 | 3.4 | 4.8 | Active |
| CC(C)(C)c1cc(NC(=O)c2cccc(C(=O)Nc3cc(C(C)(C)C)cc(NC(=O)[C@@H](N)CCCN=C(N)N)c3SCCN)c2)c(SCCN)c(NC(=O)[C@@H](N)CCCN=C(N)N)c1 | > 100 | > 50 |  |
| CC(C)(C)c1cc(NC(=O)CCCN)c(SCCN)c(NC(=O)c2cccc(C(=O)Nc3cc(C(C)(C)C)cc(NC(=O)CCCN)c3SCCN)c2)c1 | > 100 | > 50 |  |
| C[C@@H](N)C(=O)Nc1cc(C(C)(C)C)cc(NC(=O)c2cccc(C(=O)Nc3cc(C(C)(C)C)cc(NC(=O)[C@@H](C)N)c3SCCN)c2)c1SCCN | > 100 | > 50 |  |
| NCCSc1c(NC(=O)c2cccc(C(=O)Nc3cccc(NC(=O)[C@H](N)Cc4ccc5ccccc5c4)c3SCCN)c2)cccc1NC(=O)[C@H](N)Cc1ccc2ccccc2c1 | 16.9 | 19.7 |  |
| CC(C)(C)c1cc(NC(=O)c2cccc(C(=O)Nc3cc(C(C)(C)C)cc(NC(=O)[C@H](N)Cc4c[nH]c5ccccc45)c3SCCN)c2)c(SCCN)c(NC(=O)[C@H](N)Cc2c[nH]c3ccccc23)c1 | 17.3 | > 20 |  |
